Data on twelve compounds can be found in ChEMBL document CHEMBL2040744, “Phenanthrene derivatives from Cymbidium Great Flower Marie Laurencin and their biological activities” (J Nat Prod, 2012).

Converted amounts (≈) assume the structure as drawn.

Test [1] concerns HL-60. The test can be described thus: Cytotoxicity against human HL60 cells after 72 hrs by WST8 assay. It is filed as functional, cell-based. As to conditions: HL-60, 72 h. An outline of the steps:
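HL-60 cells were kept in RPMI-1640 with 10% FBS at 37 °C under 5% CO2. Cells were seeded at 5 × 10^3 per well and preincubated 2 h, then exposed to compound in medium for 72 h. WST-8 was added for a further 3 h, and formazan absorbance was read at 450 nm to give IC50.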

Test [2] has as its system Bacillus subtilis. Description: Antibacterial activity against Bacillus subtilis NBRC 3134 after overnight incubation by microdilution method. It is filed as functional. The method in brief: (§1)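 Broth microdilution MIC. Strains were first grown on YP agar (1% polypeptone, 0.2% yeast extract, 0.1% MgSO4·7H2O, 6% agar) for 12 h, B. subtilis at 37 °C and K. pneumoniae at 27 °C. Samples came from a 10 mg/mL DMSO stock, serially diluted in 96-well plates of strain in YP medium, then incubated overnight at 37 °C. Ampicillin served as reference.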
A general note: Broth dilution looks for growth in wells or tubes with falling amounts of substance.

Test [3] concerns Klebsiella pneumoniae. Description: Antibacterial activity against Klebsiella pneumoniae NBRC 3512 after overnight incubation by microdilution method. It is filed as functional. The method in brief:
as §1

Regarding `CO[C@@]12[C@H](COC(N)=O)C3=C(C(=O)C(C)=C(N)C3=O)N1C[C@@H]1N[C@@H]12` [MITOMYCIN], it took 0.1 µM to reach half-maximal inhibition in test [1] (IC50). `COC1=CC(=O)C2=C(CCc3cccc(O)c32)C1=O` [EPHEMERANTHOQUINONE B] displayed an MIC in test [2] of 4.88 µM (≈ 1.25 µg/mL). In test [1], this compound yielded an IC50 of 2.8 µM. Turning to `COc1cc2c(c(O[C@@H]3O[C@H](CO)[C@@H](O)[C@H](O)[C@H]3O)c1O)-c1c(O)cccc1CC2` [MARYLAURENCINOSIDE A], in test [1], the 50% inhibitory concentration (IC50) stood at 52.4 µM. With `COc1c(O)c2c(c(OC)c1O)-c1c(O)cccc1CC2` [MARYLAURENCINOLS B], the minimal inhibitory concentration (MIC) in test [2] was 65.1 µM (≈ 18.8 µg/mL). Further, the 50% inhibitory concentration (IC50) in test [1] worked out at 174 µM. The corresponding values for `COc1cc2ccc3cc(O)ccc3c2c(OC)c1O` are 185 µM (≈ 50.1 µg/mL) and 34.2 µM. In the case of `COc1cc2ccc3cccc(O)c3c2c(OC)c1O` [BULBOPHYLLANTHRIN], the MIC in test [2] and in test [3] was 185 µM (≈ 50.1 µg/mL) each time. Moreover, the IC50 in test [1] was found to be 52.4 µM. `COc1cc2c(c(OC)c1O)-c1c(O)cccc1CC2` [MARYLAURENCINOLS A]: inhibition in test [1] was half-maximal at 96.8 µM (IC50). In the case of `COc1cc2ccc3c(OC)c(O)ccc3c2c(OC)c1O`, in test [2], the MIC was determined as 250 µM (≈ 75.1 µg/mL). Also, the IC50 in test [1] stood at 103 µM.

For the compound `COc1ccc2c(ccc3cc(OC)c(O)c(OC)c32)c1`, in test [2], the MIC was determined as 52.8 µM (≈ 15 µg/mL). The compound also came in with an IC50 in test [1] of 19.3 µM. Turning to `COc1ccc2c(c1)CCc1cc(OC)c(O)c(OC)c1-2`, in test [1], it took 31.8 µM to reach half-maximal inhibition (IC50). In the case of `COc1c(O)cc2c(c1OC)-c1ccc(O)cc1CC2` [ERIANTHRIDIN], the IC50 in test [1] came out at 44.6 µM.

As to `CC1(C)S[C@@H]2[C@H](NC(=O)[C@H](N)c3ccccc3)C(=O)N2[C@H]1C(=O)O` [AMPICILLIN], the MIC came out at 0.36 µM (≈ 0.126 µg/mL) in test [2] and 107 µM (≈ 37.5 µg/mL) in test [3].

The IC50 is the point on the concentration scale where inhibition reaches its midpoint. One may read the MIC as the lowest concentration that inhibits growth of the organism.
